Reference: ChEMBL document CHEMBL4834420, “Projected Dose Optimization of Amino- and Hydroxypyrrolidine Purine PI3Kδ Immunomodulators” (J Med Chem, 2021)
≈ marks a conversion by molar mass, not a printed value.

Tests used:
[1] = Solubility of the compound at pH 7.4; type: physicochemical; details: buffer
[2] = biological target: ATP-dependent translocase ABCB1 (Homo sapiens, UniProt P08183); test: Inhibition of PGP (unknown origin)
[3] = Unbound trough plasma concentration C57BL/6 mouse at 100 mg/kg; type: ADME, organism-based; details: in vivo
Procedure, shortened: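 C57BL/6-Foxp3-GFP reporter mice were dosed at 30 and 100 mg/kg/day for up to 7 days, with exposure determined at 100 mg/kg. The unbound Cmax and trough values were derived from total plasma levels. Treg readout was bioluminescence imaging 10 min after 3 mg luciferin ip, reported as radiance in photons/s/cm²/steradian.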

[4] = Solubility of compound in stimulated intestinal fluid; type: physicochemical; details: simulated intestinal fluid
[5] = Protein binding in Beagle dog plasma; type: ADME, cell-free, Canis lupus familiaris; details: read-out: PPB (converted)
[6] = Intrinsic clearance in rat hepatocytes; type: ADME, cell-based, Hepatocyte; details: read-out: CLH
[7] = Plasma clearance in C57BL/6 mouse at 1 mg/kg, iv or 3 mg/kg, po; type: ADME, organism-based
[8] = Intrinsic clearance in C57BL/6 mouse at 1 mg/kg, iv or 3 mg/kg, po; type: ADME, organism-based; details: in vivo
[9] = Plasma clearance in Beagle dog at 0.25 mg/kg, iv or 0.5 mg/kg, po; type: ADME, organism-based, Canis lupus familiaris
[10] = Plasma clearance in Wistar Han rat at 0.5 mg/kg, iv or 1 mg/kg, po; type: ADME, organism-based
[11] = biological target: PI3-kinase p110-delta/p85-alpha (Homo sapiens, UniProt O00329); test: Inhibition of N-terminal His6-tagged recombinant full length human p110delta/untagged recombinant full length human p85alpha expressed in baculovirus infected Sf21 insect cells using PIP2 as substrate preincubated for 15 mins followed by substrate addition and measured after 1 hr by HTRF assay
[12] = AUC in C57BL/6 mouse at 100 mg/kg; type: ADME, organism-based; set-up: dose 100 mg/kg; details: in vivo
[13] = biological target: T1, Solute carrier organic anion transporter family member 1B1 (Homo sapiens, UniProt Q9Y6L6); test: Inhibition of OATP1B1 (unknown origin)
T1 sequence (Q9Y6L6 whole entry): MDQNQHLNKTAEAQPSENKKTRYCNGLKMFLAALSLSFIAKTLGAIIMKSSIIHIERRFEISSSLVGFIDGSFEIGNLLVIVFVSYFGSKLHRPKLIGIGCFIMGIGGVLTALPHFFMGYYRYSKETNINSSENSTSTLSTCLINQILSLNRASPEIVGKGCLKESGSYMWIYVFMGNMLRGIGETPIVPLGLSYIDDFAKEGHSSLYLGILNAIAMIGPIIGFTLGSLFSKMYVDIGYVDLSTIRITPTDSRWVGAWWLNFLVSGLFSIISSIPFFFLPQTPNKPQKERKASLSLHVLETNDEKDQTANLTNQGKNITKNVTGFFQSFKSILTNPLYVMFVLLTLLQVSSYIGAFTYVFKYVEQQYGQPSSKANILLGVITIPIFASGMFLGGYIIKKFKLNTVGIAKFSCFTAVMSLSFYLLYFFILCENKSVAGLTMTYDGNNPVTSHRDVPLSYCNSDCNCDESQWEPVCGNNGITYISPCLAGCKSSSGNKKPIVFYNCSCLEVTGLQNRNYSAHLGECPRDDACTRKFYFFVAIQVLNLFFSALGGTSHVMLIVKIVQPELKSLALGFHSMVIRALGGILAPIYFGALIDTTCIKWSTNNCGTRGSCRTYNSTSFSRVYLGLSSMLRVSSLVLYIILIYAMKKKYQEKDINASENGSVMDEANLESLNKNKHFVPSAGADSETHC

[14] = Oral bioavailability in C57BL/6 mouse; type: ADME, organism-based; details: in vivo
Rattus norvegicus = test: Immunomodulatory activity in ovalbumin induced Brown Norway rat allergic rhinitis model assessed as reduction in BAL count at 10 mg/kg, po administered for 2 days and treated with ovalbumin after 1 hr post second dose; type: functional; set-up: scale not given: the % may be the effect or the level left; details: time 2 day
Procedure, shortened: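 Brown Norway rats were presensitized with ovalbumin, 0.020 mg ip daily for 14 days. They then received compound orally for 2 days (0.3–30 mg/kg range studied). Ovalbumin challenge came 1 h after the second dose. Eosinophil cell count in bronchoalveolar lavage was assessed 48 h later.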

[15] = Volume of distribution in C57BL/6 mouse; type: ADME; details: in vivo
[16] = biological target: Voltage-gated inwardly rectifying potassium channel KCNH2 (Homo sapiens, UniProt Q12809); test: Inhibition of hERG (unknown origin)
[17] = Intrinsic clearance in Wistar Han rat at 0.5 mg/kg, iv or 1 mg/kg, po; type: ADME, organism-based; details: in vivo
Cytochrome P450 3A4 = Cytochrome P450 3A4 (Homo sapiens, UniProt P08684); test: Inhibition of CYP3A4 (unknown origin); type: ADME
[18] = Unbound Trough plasma concentration Brown Norway rat at 10 mg/kg, po; type: ADME, organism-based; details: in vivo
[19] = Unbound volume of distribution in Beagle dog; type: ADME, Canis lupus familiaris; details: in vivo
[20] = Inhibition of adenosine transporter in human HeLa cells assessed as reduction in [3H]adenosine uptake preincubated for 30 mins followed by [3H]adenosine addition and measured after 60 mins; type: cell-based
[21] = Intrinsic clearance in dog hepatocytes; type: ADME, cell-based, Canis lupus familiaris, Hepatocyte; details: read-out: CLH
[22] = Protein binding in C57BL/6 mouse plasma; type: ADME, cell-free; details: read-out: PPB (converted)
Cytochrome P450 2B6 = biological target: T2, Cytochrome P450 2B6 (Homo sapiens, UniProt P20813); test: Inhibition of CYP2B6 (unknown origin); type: ADME
T2 sequence (P20813 whole entry): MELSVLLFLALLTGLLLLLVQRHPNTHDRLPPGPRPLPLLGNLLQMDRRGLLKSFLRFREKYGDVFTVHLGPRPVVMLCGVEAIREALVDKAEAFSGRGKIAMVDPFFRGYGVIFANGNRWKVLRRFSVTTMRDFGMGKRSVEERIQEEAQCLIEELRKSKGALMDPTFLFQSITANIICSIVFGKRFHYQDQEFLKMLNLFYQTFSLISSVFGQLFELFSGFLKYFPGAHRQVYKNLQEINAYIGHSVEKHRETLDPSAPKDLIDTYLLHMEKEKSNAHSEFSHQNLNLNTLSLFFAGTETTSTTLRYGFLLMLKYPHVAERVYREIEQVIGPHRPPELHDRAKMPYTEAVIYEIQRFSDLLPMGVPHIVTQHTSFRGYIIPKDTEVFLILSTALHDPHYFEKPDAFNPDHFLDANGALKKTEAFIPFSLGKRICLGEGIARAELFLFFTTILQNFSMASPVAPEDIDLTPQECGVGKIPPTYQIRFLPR

Cytochrome P450 2D6 = Cytochrome P450 2D6 (Homo sapiens, UniProt P10635); test: Inhibition of CYP2D6 (unknown origin); type: ADME
[23] = Inhibition of dog PI3Kdelta; set-up: species or system Canis lupus familiaris
[24] = Lipophilicity, log D of the compound by HPLC analysis; type: physicochemical

PI3-kinase p110-delta/p85-alpha, sequence (P27986 whole entry): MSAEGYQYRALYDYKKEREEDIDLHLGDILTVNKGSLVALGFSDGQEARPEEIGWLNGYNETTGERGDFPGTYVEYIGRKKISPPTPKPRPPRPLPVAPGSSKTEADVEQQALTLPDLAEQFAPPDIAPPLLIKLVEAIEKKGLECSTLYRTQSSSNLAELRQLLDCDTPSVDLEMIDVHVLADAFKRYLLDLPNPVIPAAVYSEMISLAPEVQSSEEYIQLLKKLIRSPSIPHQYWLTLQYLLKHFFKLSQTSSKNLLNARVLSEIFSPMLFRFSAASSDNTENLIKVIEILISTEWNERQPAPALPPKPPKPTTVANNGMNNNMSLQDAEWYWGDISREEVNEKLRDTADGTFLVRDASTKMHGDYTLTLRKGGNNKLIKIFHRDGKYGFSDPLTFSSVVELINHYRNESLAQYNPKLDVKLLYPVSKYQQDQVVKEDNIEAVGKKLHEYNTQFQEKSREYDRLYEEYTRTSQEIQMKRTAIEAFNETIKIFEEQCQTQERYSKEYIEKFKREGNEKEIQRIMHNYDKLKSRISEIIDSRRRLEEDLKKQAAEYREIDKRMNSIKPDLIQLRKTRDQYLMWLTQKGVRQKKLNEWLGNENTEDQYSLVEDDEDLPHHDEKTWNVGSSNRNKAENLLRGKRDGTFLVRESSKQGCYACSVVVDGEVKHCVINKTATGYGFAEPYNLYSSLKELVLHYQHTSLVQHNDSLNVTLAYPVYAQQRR
PI3-kinase p110-delta/p85-alpha, sequence (O00329 whole entry): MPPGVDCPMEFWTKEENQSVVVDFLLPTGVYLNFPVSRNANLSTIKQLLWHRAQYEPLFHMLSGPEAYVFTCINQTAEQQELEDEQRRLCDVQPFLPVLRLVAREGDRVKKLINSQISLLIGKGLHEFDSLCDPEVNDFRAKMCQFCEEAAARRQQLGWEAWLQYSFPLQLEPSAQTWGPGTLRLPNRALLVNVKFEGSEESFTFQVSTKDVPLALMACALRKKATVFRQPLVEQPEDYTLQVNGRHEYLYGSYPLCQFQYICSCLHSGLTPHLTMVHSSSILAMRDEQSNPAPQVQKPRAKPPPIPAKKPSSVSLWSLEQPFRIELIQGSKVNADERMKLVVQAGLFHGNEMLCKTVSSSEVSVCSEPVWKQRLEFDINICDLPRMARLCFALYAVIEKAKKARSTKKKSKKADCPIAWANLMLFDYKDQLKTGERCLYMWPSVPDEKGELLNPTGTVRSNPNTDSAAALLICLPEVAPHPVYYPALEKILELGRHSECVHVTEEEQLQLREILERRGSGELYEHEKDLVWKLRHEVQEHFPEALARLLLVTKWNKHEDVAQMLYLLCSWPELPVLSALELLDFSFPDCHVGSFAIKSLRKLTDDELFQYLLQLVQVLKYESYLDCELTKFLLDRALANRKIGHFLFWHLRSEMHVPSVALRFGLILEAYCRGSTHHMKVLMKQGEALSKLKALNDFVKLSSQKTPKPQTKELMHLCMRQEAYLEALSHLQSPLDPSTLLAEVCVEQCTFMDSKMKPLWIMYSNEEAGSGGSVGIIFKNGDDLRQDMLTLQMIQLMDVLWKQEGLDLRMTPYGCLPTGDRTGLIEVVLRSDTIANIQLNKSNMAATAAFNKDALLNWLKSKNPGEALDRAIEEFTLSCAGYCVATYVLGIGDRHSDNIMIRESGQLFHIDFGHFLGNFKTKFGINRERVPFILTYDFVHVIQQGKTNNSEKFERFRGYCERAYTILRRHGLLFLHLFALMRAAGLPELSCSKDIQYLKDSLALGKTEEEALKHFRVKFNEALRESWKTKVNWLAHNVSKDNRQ
Cytochrome P450 3A4, sequence (P08684 whole entry): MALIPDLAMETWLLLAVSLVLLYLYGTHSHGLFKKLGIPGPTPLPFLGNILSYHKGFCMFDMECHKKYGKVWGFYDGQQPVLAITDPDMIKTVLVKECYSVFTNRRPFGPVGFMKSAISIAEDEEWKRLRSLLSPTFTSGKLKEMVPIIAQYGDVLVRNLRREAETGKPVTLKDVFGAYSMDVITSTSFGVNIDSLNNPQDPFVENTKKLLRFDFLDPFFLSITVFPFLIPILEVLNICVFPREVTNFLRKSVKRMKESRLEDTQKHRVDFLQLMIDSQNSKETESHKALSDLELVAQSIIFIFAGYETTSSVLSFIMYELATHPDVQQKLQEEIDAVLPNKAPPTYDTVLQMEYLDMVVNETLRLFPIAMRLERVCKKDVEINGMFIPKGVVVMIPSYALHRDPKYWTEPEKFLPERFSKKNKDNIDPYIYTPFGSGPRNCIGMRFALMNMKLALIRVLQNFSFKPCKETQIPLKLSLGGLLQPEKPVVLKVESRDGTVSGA
Cytochrome P450 2D6, sequence (P10635 whole entry): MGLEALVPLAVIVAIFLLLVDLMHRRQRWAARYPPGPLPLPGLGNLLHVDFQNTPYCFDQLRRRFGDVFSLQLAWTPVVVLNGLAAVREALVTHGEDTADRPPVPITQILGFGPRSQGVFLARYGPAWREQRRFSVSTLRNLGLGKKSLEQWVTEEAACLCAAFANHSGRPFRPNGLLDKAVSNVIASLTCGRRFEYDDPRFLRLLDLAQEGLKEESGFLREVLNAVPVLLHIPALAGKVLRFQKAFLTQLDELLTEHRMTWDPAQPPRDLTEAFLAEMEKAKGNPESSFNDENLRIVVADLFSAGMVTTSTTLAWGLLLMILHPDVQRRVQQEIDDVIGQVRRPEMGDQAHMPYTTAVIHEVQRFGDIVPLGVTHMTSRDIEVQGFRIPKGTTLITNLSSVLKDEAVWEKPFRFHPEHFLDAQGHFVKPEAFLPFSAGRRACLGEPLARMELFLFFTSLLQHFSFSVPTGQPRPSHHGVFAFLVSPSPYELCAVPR
Voltage-gated inwardly rectifying potassium channel KCNH2, sequence (Q12809 whole entry): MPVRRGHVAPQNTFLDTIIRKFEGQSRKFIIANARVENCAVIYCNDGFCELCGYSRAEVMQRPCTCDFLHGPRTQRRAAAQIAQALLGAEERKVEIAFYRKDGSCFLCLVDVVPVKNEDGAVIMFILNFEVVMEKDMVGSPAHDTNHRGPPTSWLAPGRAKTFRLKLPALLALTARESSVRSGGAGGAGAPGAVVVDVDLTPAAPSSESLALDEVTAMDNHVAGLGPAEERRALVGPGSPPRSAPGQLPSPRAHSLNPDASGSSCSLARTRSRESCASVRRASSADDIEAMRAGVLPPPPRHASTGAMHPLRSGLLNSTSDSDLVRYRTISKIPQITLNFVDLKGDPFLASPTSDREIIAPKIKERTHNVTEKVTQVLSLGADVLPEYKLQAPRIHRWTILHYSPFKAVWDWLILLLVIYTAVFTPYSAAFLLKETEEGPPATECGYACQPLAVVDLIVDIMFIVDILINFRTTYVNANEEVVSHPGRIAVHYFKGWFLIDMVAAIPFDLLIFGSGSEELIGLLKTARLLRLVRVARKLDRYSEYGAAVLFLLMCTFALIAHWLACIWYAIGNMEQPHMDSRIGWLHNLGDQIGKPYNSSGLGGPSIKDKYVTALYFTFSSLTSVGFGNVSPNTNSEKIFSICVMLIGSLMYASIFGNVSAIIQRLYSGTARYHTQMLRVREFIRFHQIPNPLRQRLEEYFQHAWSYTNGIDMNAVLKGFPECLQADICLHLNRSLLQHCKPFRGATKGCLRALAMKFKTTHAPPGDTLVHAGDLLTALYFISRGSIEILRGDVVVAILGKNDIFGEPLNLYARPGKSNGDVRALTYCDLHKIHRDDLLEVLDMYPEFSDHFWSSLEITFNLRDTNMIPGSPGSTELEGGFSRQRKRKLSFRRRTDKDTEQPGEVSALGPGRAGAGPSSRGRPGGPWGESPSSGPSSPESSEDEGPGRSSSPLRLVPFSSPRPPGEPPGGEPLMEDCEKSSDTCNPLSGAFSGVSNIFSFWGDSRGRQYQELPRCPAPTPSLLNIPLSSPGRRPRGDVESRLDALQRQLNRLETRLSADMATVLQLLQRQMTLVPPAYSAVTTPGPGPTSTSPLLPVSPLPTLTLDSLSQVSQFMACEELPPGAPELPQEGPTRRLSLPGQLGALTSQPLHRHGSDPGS

CCn1c(-c2cnc(C)nc2)nc2c(N[C@H]3CCN(C(=O)C4CC4)C3)ncnc21
solubility [1]: 15 mg/mL (≈ 38.2 mM) | inhibition (INH) [2]: Not Active | fCmin [3]: 52 nM | solubility [4]: 14 mg/mL (≈ 35.7 mM) | fraction unbound [5]: 0.9 | CLint scaled [6]: < 2 mL/min/kg | clearance [7]: 45 mL/min/kg | CL [8]: 10 mL/min/kg | clearance [9]: 4.3 mL/min/kg | clearance [10]: 8.1 mL/min/kg | IC50 [11]: 0.0016 µM | AUC [12]: 133 µM·h | inhibition (INH) [13]: Not Active | bioavailability [14]: 77% | Activity (Rattus norvegicus): 50% | Vd [15]: 0.2 L/kg | IC50 [16]: > 50 µM | CL [17]: 64 mL/min/kg | IC50 (Cytochrome P450 3A4): > 50 µM | fCmin [18]: 8 nM | Vdu [19]: 1.8 L/kg | IC50 [20]: 5 µM | CLint scaled [21]: < 2 mL/min/kg | fraction unbound [22]: 0.47 | IC50 (Cytochrome P450 2B6): > 50 µM | IC50 (Cytochrome P450 2D6): > 50 µM | IC50 [23]: 0.0025 µM | logD [24]: 0.8
